≈ marks a conversion by molar mass, not a printed value. Calls of active or inactive are those of the source. The rule behind the calls is not given here.
How the values were obtained:
[1] = system: Mycobacterium tuberculosis; experiment: Inhibition of intracellular 20S proteasome activity in Mycobacterium tuberculosis assessed as accumulation of pupylated protein at 50 uM incubated for 48 hrs; type: cell-based
In short: (§1)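 Mtb CDC1551 dop::MycoMarT7 expressing Pup-GGE (no depupylation) treated 48 h with compound at 1, 3 or 10 μM, or carfilzomib at 50 μM. Pupylated proteins detected by anti-Pup immunoblot, with anti-PrcB as loading control.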

[2] = target: T1, Proteasome Macropain subunit MB1 (Homo sapiens, UniProt P28074); experiment: Inhibition of human 20S constitutive proteasome beta-5c subunit using Suc-LLVY-AMC as substrate measured over 1.5 to 2 hrs by plate reader assay
T1 sequence (P28074 whole entry): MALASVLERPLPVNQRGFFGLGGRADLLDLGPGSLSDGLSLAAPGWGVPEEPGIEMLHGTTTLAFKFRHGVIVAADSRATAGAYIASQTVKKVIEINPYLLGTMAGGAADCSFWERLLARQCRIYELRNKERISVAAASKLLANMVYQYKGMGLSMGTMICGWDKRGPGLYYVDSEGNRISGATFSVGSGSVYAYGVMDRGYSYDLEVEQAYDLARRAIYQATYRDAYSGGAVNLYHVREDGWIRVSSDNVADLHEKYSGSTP
In short: (§2)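 Human c-20S (from red blood cells; β5c 0.2 nM final) or i-20S (from PBMC; β5i 0.4 nM final), activated with 0.02% SDS. Buffer 20 mM HEPES, 0.5 mM EDTA, pH 7.5; 3-fold compound series from 100 μM.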

[3] = target: T2, Proteasome subunit beta type-8 (Homo sapiens, UniProt P28062); experiment: Inhibition of human 20S immunoproteasome beta-5i subunit using Suc-LLVY-AMC as substrate measured over 1.5 to 2 hrs by plate reader assay; in short: as §2
T2 sequence (P28062 whole entry): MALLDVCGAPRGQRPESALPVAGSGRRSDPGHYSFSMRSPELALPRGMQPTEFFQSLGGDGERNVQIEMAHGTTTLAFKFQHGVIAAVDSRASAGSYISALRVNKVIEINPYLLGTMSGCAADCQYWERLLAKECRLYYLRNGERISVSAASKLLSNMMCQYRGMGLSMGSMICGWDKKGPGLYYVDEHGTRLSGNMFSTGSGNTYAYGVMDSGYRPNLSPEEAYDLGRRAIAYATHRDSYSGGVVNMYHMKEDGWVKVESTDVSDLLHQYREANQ

[4] = target: T3, 20S immunoproteasome beta-1i subunit (Homo sapiens, UniProt P28065); experiment: Inhibition of human 20S immunoproteasome beta-1i subunit at 100 uM using Z-LLE-AMC as substrate measured over 1.5 to 2 hrs by plate reader assay relative to control; conditions: probe Z-LLE-AMC, time 1.5-2 hrs
T3 sequence (P28065 whole entry): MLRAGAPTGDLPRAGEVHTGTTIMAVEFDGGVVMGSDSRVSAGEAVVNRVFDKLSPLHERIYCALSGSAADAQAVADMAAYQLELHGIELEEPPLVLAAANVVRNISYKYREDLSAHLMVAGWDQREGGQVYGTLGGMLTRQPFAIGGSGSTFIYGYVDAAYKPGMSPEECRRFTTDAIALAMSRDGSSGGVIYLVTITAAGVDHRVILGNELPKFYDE
In short: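 Human c-20S β1c or i-20S β1i, activated with 0.02% SDS, with 50 μM Z-LLE-AMC in 20 mM HEPES, 0.5 mM EDTA, pH 7.5. AMC fluorescence (ex 360/em 460 nm) recorded over 1.5–2 h.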

[5] = target: T4, 20S immunoproteasome beta-2i subunit (Homo sapiens, UniProt P40306); experiment: Inhibition of human 20S immunoproteasome beta-2i subunit at 100 uM using Z-VLR-AMC as substrate measured over 1.5 to 2 hrs by plate reader assay relative to control; conditions: probe Z-VLR-AMC, time 1.5-2 hrs
T4 sequence (P40306 whole entry): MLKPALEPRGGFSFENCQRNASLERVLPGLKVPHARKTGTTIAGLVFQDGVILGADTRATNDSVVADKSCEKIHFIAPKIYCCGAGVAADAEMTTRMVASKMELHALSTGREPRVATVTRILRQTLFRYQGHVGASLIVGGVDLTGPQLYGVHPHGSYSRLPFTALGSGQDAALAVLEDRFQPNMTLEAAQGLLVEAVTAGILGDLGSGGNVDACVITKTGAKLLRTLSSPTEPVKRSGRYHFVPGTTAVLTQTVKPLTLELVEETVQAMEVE
In short: (§3)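 Human c-20S β2c or i-20S β2i, activated with 6 nM PA28α, with 50 μM Z-VLR-AMC in 20 mM HEPES, 0.5 mM EDTA, pH 7.5. Compounds in 3-fold series from 100 μM.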

[6] = Permeability of compound by PAMPA; type: ADME
[7] = Kinetic solubility of compound in PBS at pH 6.8 incubated for 24 hrs by UPLC/MS analysis; type: physicochemical; conditions: read-out: Kinetic_solubility
[8] = Stability in human plasma assessed as parent compound remaining incubated for 2 hrs by UPLC/MS analysis; type: ADME, cell-free; conditions: read-out: Stability
HepG2 = experiment: Cytotoxicity against human HepG2 cells assessed as cell viability at 30 uM incubated for 72 hrs relative to control; type: cell-based; conditions: hepg2, 72 h
In short: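 HepG2 cells exposed to 30 μM compound for 72 h, then viability assessed.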

[9] = Stability of human liver microsomes assessed as intrinsic clearance at 1 uM measured upto 30 mins in presence of NADPH generating system by LC/MS-MS analysis; type: ADME, Microsome; conditions: 0.5 h
In short: (§4)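 Compound at 1 μM with human or mouse liver microsomes (0.2 mg protein/mL) in phosphate buffer pH 7.4, started with NADPH-generating system; 1% organic solvent. Incubated at 37 °C for 0, 15 and 30 min in duplicate, quenched with acetonitrile plus internal standard, analysed by LC/MS-MS. CLint = first-order k divided by protein concentration.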

[10] = Stability of mouse liver microsomes assessed as intrinsic clearance at 1 uM measured upto 30 mins in presence of NADPH generating system by LC/MS-MS analysis; type: ADME, Microsome; conditions: 0.5 h; in short: as §4
[11] = system: Mycobacterium tuberculosis; experiment: Inhibition of Mycobacterium tuberculosis 20S proteasome expressed in Escherichia coli BL21(DE3) at 10 to 30 nM using Suc-LLVY-AMC as substrate by plate reader assay; conditions: dose 10-30 nM, TDE = time-dependent effect
[12] = Inhibition of Mycobacterium tuberculosis 20S proteasome expressed in Escherichia coli BL21(DE3) using Suc-LLVY-AMC as substrate by plate reader assay
[13] = system: Mycobacterium tuberculosis; experiment: Inhibition of Mycobacterium tuberculosis 20S proteasome expressed in Escherichia coli BL21(DE3) assessed as half life using Suc-LLVY-AMC as substrate by plate reader assay
[14] = system: Mycobacterium tuberculosis; experiment: Inhibition of intracellular 20S proteasome activity in Mycobacterium tuberculosis MHD1441 expressing Pup-GFP assessed as Pup-GFP accumulation measured after 4 days by fluorescence assay; type: cell-based; conditions: dose 0.1-33 µM, time 4.0 day
In short: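 Mtb H37Rv carrying pSCK1 (produces Pup-GFP), adjusted to OD 0.05 in 7H9. Compounds at 33, 11, 3.7, 1.2, 0.4 and 0.1 μM final, incubated 4 d at 37 °C. OD580 and fluorescence (ex 495/em 510 nm) read; RFU normalised to OD, then expressed as fold of DMSO control; ≥3 independent experiments.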

[15] = system: Mycobacterium tuberculosis; experiment: Bactericidal activity against Mycobacterium tuberculosis under nitrosative stress condition; type: functional, organism-based
In short: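 Non-replicating Mtb Erdman held in Sauton's medium with 0.5 mM NaNO₂ at pH 5.5 to generate NO; killing measured as reported previously.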

[16] = system: Mycobacterium tuberculosis; experiment: Inhibition of intracellular 20S proteasome activity in Mycobacterium tuberculosis assessed as accumulation of pupylated protein incubated for 48 hrs; type: cell-based; conditions: dose 1-10 µM; in short: as §1
[17] = target: T5, Proteasome subunit beta type-10 (Homo sapiens, UniProt P40306); experiment: Inhibition of human 20S immunoproteasome beta-2i subunit using Z-VLR-AMC as substrate measured over 1.5 to 2 hrs by plate reader assay; in short: as §3
T5 sequence (P40306 whole entry): T4 sequence (P40306 whole entry)

| SMILES | IC50 [2] | IC50 [3] | inhibition at 100 µM [4] | inhibition at 100 µM [5] | further results |
| --- | --- | --- | --- | --- | --- |
| CC(C)C[C@H](NC(=O)[C@H](CCc1ccccc1)NC(=O)CN1CCOCC1)C(=O)N[C@@H](Cc1ccccc1)C(=O)N[C@@H](CC(C)C)C(=O)[C@@]1(C)CO1 | – | – | – | – | inhibition [1]: Active |
| O=C1CCCCCCCCOC[C@@H](C(=O)NCc2cccc3ccccc23)NC(=O)[C@H](CC(=O)N2CCCC2)N1 | > 100 µM | > 100 µM | < 50% | < 50% | – |
| CC(=O)N[C@H]1Cc2cccc(c2)Oc2ccc(cc2)C[C@@H](C(=O)NCc2ccccc2F)NC(=O)[C@H](CC(=O)N2CCC[C@@H]2c2ccccc2)NC1=O | > 100 µM | > 100 µM | < 50% | < 50% | – |
| O=C1CCc2cccc(c2)Oc2ccc(cc2)C[C@@H](C(=O)NCc2ccccc2F)NC(=O)[C@H](CC(=O)N2CCCC2)N1 | > 100 µM | 21.1 µM | < 50% | < 50% | – |
| O=C1CCc2cccc(c2)Oc2ccc(cc2)C[C@@H](C(=O)NCc2ccccc2F)NC(=O)[C@H](CC(=O)N2CCC[C@@H]2c2ccccc2)N1 | > 100 µM | > 100 µM | < 50% | < 50% | permeability [6]: 22.7 ×10⁻⁶ cm/s; solubility kinetic at 24 h [7]: 1.4 µg/mL (≈ 2.11 µM); remaining at 2 h [8]: 94%; Activity (HepG2): 98%; CLH [9]: > 768 µL/min/mg; CLH [10]: > 768 µL/min/mg; inhibition [11]: Tde; Ki [12]: 0.0121 µM; T1/2 [13]: 16.5 min; inhibition [14]: Dose-dependent effect; Activity [15]: Dose-dependent effect; inhibition [16]: Dose-dependent effect |
| CCN(CC)C(=O)C[C@H](NC(=O)CCc1ccccc1)C(=O)N[C@@H](Cc1ccc(F)cc1)C(=O)NCc1cccc2ccccc12 | 70 µM | 54.7 µM | – | – | – |
| O=C(N[C@H]1Cc2cccc(c2)Oc2ccc(cc2)C[C@@H](C(=O)NCc2ccccc2F)NC(=O)[C@H](CC(=O)N2CCC[C@@H]2c2ccccc2)NC1=O)c1ccccc1 | > 100 µM | > 100 µM | < 50% | < 50% | – |
| O=C1CCc2cccc(c2)OCCCC[C@@H](C(=O)NCc2ccccc2F)NC(=O)[C@H](CC(=O)N2CCC[C@@H]2C2CC2)N1 | 0.073 µM | 0.069 µM | < 50% | < 50% | IC50 [17]: 44.5 µM |
| O=C1CCc2cccc(c2)OCCCC[C@@H](C(=O)NCc2ccccc2F)NC(=O)[C@H](CC(=O)N2CCC[C@H]2C2CC2)N1 | 1.5 µM | 0.87 µM | < 50% | < 50% | – |
| O=C1CCc2cccc(c2)OCCCC[C@@H](C(=O)NCc2ccccc2F)NC(=O)[C@H](CCN2CCC[C@@H]2c2ccccc2)N1 | 86.2 µM | 47.3 µM | – | – | – |
| O=C1CCCCCCCCC[C@@H](C(=O)NCc2cccc3ccccc23)NC(=O)[C@H](CC(=O)N2CCCC2)N1 | > 100 µM | > 100 µM | < 50% | < 50% | – |
| O=C1CCCCCCCCCC[C@@H](C(=O)NCc2cccc3ccccc23)NC(=O)[C@H](CC(=O)N2CCCC2)N1 | > 100 µM | > 100 µM | < 50% | < 50% | – |
| O=C1CCc2cccc(c2)OCCCC[C@@H](C(=O)NCc2ccccc2F)NC(=O)[C@H](CC(=O)N2CCC[C@@H]2c2ccccc2)N1 | > 100 µM | > 100 µM | < 50% | < 50% | permeability [6]: 20.6 ×10⁻⁶ cm/s; solubility kinetic at 24 h [7]: 33 µg/mL (≈ 52.5 µM); remaining at 2 h [8]: 97%; Activity (HepG2): 102%; CLH [9]: > 768 µL/min/mg; CLH [10]: > 768 µL/min/mg; inhibition [14]: Dose-dependent effect |
| O=C1CCCCCCCCOC[C@@H](C(=O)NCc2ccccc2F)NC(=O)[C@H](CC(=O)N2CCC[C@@H]2c2ccccc2)N1 | > 100 µM | > 100 µM | < 50% | < 50% | permeability [6]: 26 ×10⁻⁶ cm/s; remaining at 2 h [8]: 86%; Activity (HepG2): 91%; CLH [9]: > 768 µL/min/mg; CLH [10]: > 768 µL/min/mg; inhibition [14]: Dose-dependent effect |
| O=C1N[C@@H](CC(=O)N2CCCC2)C(=O)N[C@H](C(=O)NCc2cccc3ccccc23)CCCCCCCCCC1Cc1ccccc1 (stereo partly drawn) | – | > 100 µM | < 50% | < 50% | – |
